# The list is not random: actives were taken first. Their share in the collection is about 3.5%.
# MrgX1 ag – agonists of human MrgX1 receptor, primary screen, HEK293 cells, Fluo-4 calcium flux; Mas-related G-protein coupled receptor member X1 (Homo sapiens), Q96LB2; Fluo-4 calcium fluorescence, agonist mode; stronger effect = higher value; B-score at 10 µM; actives 0.44% (n = 310,000); AID 588627, 2011;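 active means calcium response B-score plate-corrected fluorescence ratio at least 3 library SD, with starting fluorescence B-score inside 5 SD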
# Target sequence (Q96LB2 whole entry, looked up): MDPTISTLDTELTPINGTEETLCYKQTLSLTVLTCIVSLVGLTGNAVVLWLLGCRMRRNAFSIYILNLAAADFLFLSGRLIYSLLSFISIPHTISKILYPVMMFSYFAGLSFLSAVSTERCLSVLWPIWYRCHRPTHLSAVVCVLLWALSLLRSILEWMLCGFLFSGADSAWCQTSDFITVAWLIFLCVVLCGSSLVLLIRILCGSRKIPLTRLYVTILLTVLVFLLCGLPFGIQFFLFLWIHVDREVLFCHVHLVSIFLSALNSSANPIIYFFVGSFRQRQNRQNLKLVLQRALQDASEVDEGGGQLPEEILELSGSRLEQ
#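 System – MrgX1-expressing HEK293 cells · Incubation – cells plated overnight, dye loaded 0.5 h 37 °C, 0.5 h room temperature · Technique – kinetic Fluo-4 NW fluorescence of intracellular calcium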
# MrgX1 antagonist – antagonists of human MrgX1 receptor, primary screen, HEK293 cells, Fluo-4 calcium flux; AID 588676, 2011; BAM8-22 antagonism; stronger effect = lower value; Mas-related G-protein coupled receptor member X1 (Homo sapiens), Q96LB2; actives 1.3% (n = 310,000); B-score at 10 µM;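 active means calcium-response B-score plate-corrected more than 3 library SD below zero, starting fluorescence within 5 deviations, no agonist response on first addition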;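 further: peak minus trough fluorescence over baseline after final BAM8-22 challenge near maximal dose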
# RGS4 block – RGS4 inhibitors, primary screen, cell-based, HEK293 M3R inducible RGS4, calcium flux; B-score at 10 µM; Fluo-4 calcium flux; stronger effect = higher value; triggered by carbachol at its EC20; AID 463165, 2010; actives 0.45% (n = 310,000);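 active means B-score, a plate-corrected calcium signal, over three deviations above library mean, with baseline fluorescence within five deviations of library mean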;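 further: RGS4 expression induced by doxycycline in cells with stable M3 receptor; B-score is computed from the integrated fluorescence ratio over baseline after carbachol; higher B-score means a larger calcium signal and so more RGS4 inhibition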
# Target sequence (P49798 whole entry, looked up): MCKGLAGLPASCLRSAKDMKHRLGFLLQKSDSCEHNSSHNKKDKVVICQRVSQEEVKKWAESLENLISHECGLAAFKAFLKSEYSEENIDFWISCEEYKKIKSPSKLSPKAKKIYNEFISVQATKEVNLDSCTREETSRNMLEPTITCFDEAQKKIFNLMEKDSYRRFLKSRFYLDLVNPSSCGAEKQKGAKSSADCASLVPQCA
# MrgX1 PAM – positive allosteric modulators of MrgX1, primary screen, HEK293 cells, Fluo-4 calcium flux; Mas-related G-protein coupled receptor member X1 (Homo sapiens), Q96LB2; AID 588675, 2011; B-score at 10 µM; actives 0.63% (n = 310,000); FDSS; stronger effect = higher value;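 active means plate-corrected calcium response at least 3 library SD above typical, normal starting fluorescence, not activating the receptor alone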;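 further: compound read alongside a low EC10 to EC30 dose of BAM8-22 agonist; peak minus trough fluorescence over baseline measured at the second addition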
# RGS4 pot – RGS4 potentiators or activators, primary screen, cell-based, HEK293 M3R inducible RGS4, calcium flux; carbachol calcium flux Fluo4; stronger effect = lower value; B-score at 10 µM; actives 0.92% (n = 310,000);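 active means B-score of the integrated calcium signal more than 4 SD below the library mean, with starting fluorescence not abnormally high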;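 further: negative B-score means reduced calcium response which marks RGS4 activation or potentiation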
#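 Detection: kinetic calcium fluorescence imaging with Fluo4-AM dye, 2 µM / Material: HEK293 cells with stable M3R and inducible RGS4 / Schedule: recording 10 s baseline at 1 Hz, 100 s post-agonist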
# RGS4 inh valid – enhanced carbachol calcium response, M3R/RGS4 cells, RGS4 inhibitor project, cell-based, validation screen, HEK293 M3R/RGS4, calcium flux. calcium response, % at 10 µM. carbachol calcium Fluo-4 fluorescence; carbachol added at its EC20; 0 = buffer wells, 100 = carbachol control. actives 65% (n = 1,700). AID 492999, 2010. shares compounds with RGS4 block;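 active means duplicate-averaged calcium response above the buffer-only control mean plus 5 SD of those controls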;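 further: integrated fluorescence ratio F max minus min over baseline F0; higher response in RGS4-induced cells means RGS4 inhibition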
# M3R Ca ctr – carbachol calcium response in non-induced M3R cells, confirmation, counter-screen for RGS4 inhibitor project, cell-based, HEK293 M3R; shares compounds with RGS4 block; carbachol calcium Fluo-4; submaximal (EC20) carbachol stimulus; buffer wells 0%, carbachol control wells 100%; activity (percent), % at 10 µM; actives 20% (n = 1,900); AID 493000, 2010; call rule not given here;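 further: RGS4 induction absent so cells express M3R without RGS4; higher means more calcium signal and flags a non-specific hit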
# M3R basal Ca ctr – second counter-screen for RGS4 inhibitors: non-induced cells without carbachol; shares compounds with RGS4 block; HEK293 M3R/RGS4 non-induced, Fluo-4 calcium, no carbachol; normalised: buffer wells 0%, carbachol wells 100%; calcium response (agonist-mode artifact), % at 10 µM; actives 22% (n = 1,900); AID 493001;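 active means duplicate-averaged calcium rise in uninduced cells above buffer wells' mean plus 5 SD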
# * marks the source's active call; other numbers are inactive results; i = inactive; . = not tested or not shown.
SMILES,MrgX1 ag,MrgX1 antagonist,RGS4 block,MrgX1 PAM,RGS4 pot,RGS4 inh valid,M3R Ca ctr,M3R basal Ca ctr
O=C(CC1C(=O)NCCN1C(=O)Nc1ccccc1)Nc1cc(Cl)cc(Cl)c1 (stereo unspecified),i,i,6.06*,i,i,23.0%*,i,i
COc1ccccc1CN(Cc1cc2cc(C)ccc2[nH]c1=O)Cc1nnnn1Cc1ccco1,i,i,i,i,i,.,i,i
COc1ccc(/C=C2\SC(=Nc3ccccc3)NC2=O)cc1,i,i,i,i,i,.,.,.
CC1(C)CC(NC(=O)c2coc(=O)c(Br)c2)CC(C)(C)N1,i,i,4.66*,i,i,17.0%*,i,i
O=C(Cc1ccc([N+](=O)[O-])cc1)N1CCCCCC1,i,i,i,i,i,.,.,.
O=C(CC1C(=O)NCCN1C(=O)Nc1ccccc1)Nc1cccc(Cl)c1 (stereo unspecified),i,i,i,i,i,i,i,i
O=C1N=C(N2CCOCC2)S/C1=C/c1cc2c(cc1[N+](=O)[O-])OCO2,i,i,i,i,i,.,.,.
Cc1[nH]c(=S)c(C#N)c(-c2ccco2)c1C(=O)N(C)C,i,i,i,i,i,.,.,.
O=C(CC1C(=O)NCCN1C(=O)Nc1ccc(F)cc1)Nc1ccc(F)cc1 (stereo unspecified),i,i,i,i,i,.,i,i
Cn1c(OCc2ccco2)nc2c1c(=O)n(Cc1ccc(Cl)c(Cl)c1)c(=O)n2C,i,i,5.94*,i,i,6.5%*,i,i
COc1ccc(C2=Nn3c(nnc3-c3ccccc3OC)SC2)cc1OC,i,i,8.2*,i,i,20.5%*,33.5%*,i
COc1ccc(Nc2nc(N3CCCC3)nc(N3CCCC3)n2)c(OC)c1,i,i,i,i,i,i,i,i
Cc1nc(N2CCOCC2)nc(OCCN(C)C)c1[N+](=O)[O-],i,i,i,i,i,.,.,.
CCOc1ccccc1/C=C(\C#N)C(=O)Nc1cccc(C(=O)O)c1,i,i,4.98*,i,i,14.0%*,i,i
COc1ccc2nc(NC(=O)C3COc4ccccc4O3)sc2c1 (stereo unspecified),i,i,i,i,i,.,.,.
CCCOC(=O)Cn1cnc2scc(-c3ccc(C)cc3)c2c1=O,i,i,i,i,i,.,.,.
Cc1ccc(NC(=O)NC(=O)CSc2nnc(-c3ccc(Cl)cc3Cl)n2N)c(C)c1,i,i,5.2*,i,i,i,i,i
O=C(C1CC1)N1CCN(c2ccc(O)cc2)CC1,i,i,i,i,i,.,.,.
Nc1nc(-c2ccccc2)cs1,i,i,i,i,i,.,.,.
CCOn1c(=O)c(-c2ccc(OC)c(OC)c2)[n+]([O-])c2ccccc21,i,i,i,i,i,i,i,i
CCOC(=O)C(CN1CCCC1)c1ccccc1 (stereo unspecified),i,i,i,i,i,.,.,.
O=C(c1ccc2c(c1)OCO2)[C@@H]1[C@@H]2C(=O)N(C3CCCCC3)C(=O)[C@@H]2C2c3ccccc3C=CN21 (stereo partly specified),.,.,i,.,i,.,.,.
O=C(CSc1ccc(F)cc1)Nc1nnc(-c2ccco2)o1,i,i,i,i,i,.,.,.
CC1(C)CC(=O)c2sc(NC(=O)CCS(=O)(=O)c3ccccc3)nc2C1,i,i,4.68*,i,i,7.5%*,i,i
COc1ccc(Nc2nc(N3CCCCC3)nc(N3CCCCC3)n2)c(OC)c1,i,i,5.49*,i,i,9.0%*,i,i
SMILES,MrgX1 ag,MrgX1 antagonist,RGS4 block,MrgX1 PAM,RGS4 pot,RGS4 inh valid,M3R Ca ctr,M3R basal Ca ctr
O=[N+]([O-])/C=C\c1ccc(N2CCCC2)c(F)c1,.,.,35.7*,.,i,33.5%*,i,75.0%*
CN1CCN(NC(=O)Nc2cccc(F)c2)CC1,i,i,i,i,i,.,.,.
CCOC(=O)c1c(-c2cccs2)csc1NC(C)=O,i,i,i,i,i,.,.,.
COc1cc(NS(=O)(=O)c2ccc(Nc3nc(-c4cccc([N+](=O)[O-])c4)cs3)cc2)nc(OC)n1,i,i,i,i,i,.,29.5%*,i
CCn1c(SCC(=O)OC)nc2sc3c(c2c1=O)CC(C)(C)OC3,i,i,i,i,i,.,.,.
NCCOc1ccc(C23CC4CC(CC(C4)C2)C3)cc1,i,i,10.9*,i,i,20.0%*,i,72.0%*
CCOC(=O)Nc1ccc2c(CN3CCN(S(=O)(=O)c4ccccc4)CC3)cc(=O)oc2c1,i,i,i,i,i,.,.,.
CCc1ccc2[nH]c(=O)c(CN(Cc3ccccc3OC)Cc3nnnn3Cc3ccco3)cc2c1,i,i,i,i,i,i,i,18.0%*
O=C(NCC(c1ccc(F)cc1)N1CCOCC1)c1cccc(Br)c1 (stereo unspecified),i,i,i,i,i,.,.,.
NC(=O)N/N=C/c1ccc(-n2nncc2-c2ccc(Cl)cc2)cc1,i,i,6.25*,i,i,20.0%*,41.0%*,i
COc1ccc(OC)c(C(C)NC(=O)c2ccc(Br)cc2)c1 (stereo unspecified),i,i,i,i,i,.,.,.
O=C1Nc2ccccc2/C1=N/N=C/c1cccc(O)c1,i,i,8.95*,i,i,19.5%*,47.0%*,i
